In the library only some 1% were active in any assay of this set; here they are far more common.
LYPLA1 counter: LYPLA1 (human) inhibition in PME1 counter-screen. actives 0.16% (n = 320,000). inhibition, % at 5.9 µM. O75608. recombinant LYPLA1, FP-Rh probe fluorescence polarization. AID 2174;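 active = inhibition above the mean of all tested compounds plus 3 SD, set per campaign, cut at about 14% in these data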;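 note: inhibitors block serine hydrolase probe labeling of LYPLA1 so polarization falls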
Target sequence (O75608 whole entry, looked up): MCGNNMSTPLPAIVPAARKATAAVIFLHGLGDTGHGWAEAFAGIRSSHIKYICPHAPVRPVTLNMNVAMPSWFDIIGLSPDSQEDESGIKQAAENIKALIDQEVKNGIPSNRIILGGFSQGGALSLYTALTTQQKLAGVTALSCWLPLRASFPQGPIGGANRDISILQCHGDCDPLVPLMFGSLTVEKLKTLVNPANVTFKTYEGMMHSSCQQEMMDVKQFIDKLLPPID
proCasp3 act: activators of human procaspase-3. recombinant procaspase-3 D3A, Ac-DEVD-pNA absorbance 405 nm. actives 0.11% (n = 330,000). activation, % at 8.5 µM. P42574;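 active = activation above the mean of all tested compounds plus 3 SD, cut at about 21% in these data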
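Test system: Procaspase-3 D3A mutant, all three cleavage aspartates alanine | Dosing: Single dose, 8.5 µM nominal compound, 0.8% DMSO | Schedule: 1 h preincubation, 2 h reaction | Technique: 405 nm absorbance of p-nitroaniline, reads at 0 and 120 min | Repeats: One well per compound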
PREPL inh: inhibits the human prolyl oligopeptidase-like enzyme | recombinant PREPL, fluorescence polarization activity-based probe | Q4J6C6 | AID 2751 | actives 0.68% (n = 320,000) | inhibition, % at 5.96 µM; in the data active = inhibition above about 43%
proCasp7 act: activates human procaspase-7, counter-screen for procaspase-3 activators; P55210; recombinant procaspase-7, Ac-DEVD-pNA absorbance 405 nm; D23A/D198A/D206A triple mutant, cannot self-cleave; scale: DMSO 0, 5 µM enzyme 100; activation, % at 8.5 µM; actives 0.093% (n = 330,000);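 active = percent activation above the screen-wide mean plus 3 SD, cut at about 25% in these data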
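Assay system: Uncleavable procaspase-7 mutant enzyme / Input: 2 µM procaspase-7 mutant as dispensed / Dosing: single nominal 8.5 µM compound dose, 0.8% DMSO final / Timing: 1 h enzyme–compound preincubation and 2 h substrate reaction, both 25 °C / Detection: p-Nitroaniline absorbance at 405 nm, read at 0 and 120 min / Replication: singlicate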
LYPLA2 inh: blocks human lysophospholipase 2, a PME1 counter-screen; O95372; recombinant LYPLA2, FP-Rh probe fluorescence polarization; inhibition, % at 5.9 µM; actives 0.38% (n = 320,000); AID 2177;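 active = inhibition above the screen-wide mean plus 3 SD, limit set per campaign, cut at about 26% in these data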
Target sequence (O95372 whole entry, looked up): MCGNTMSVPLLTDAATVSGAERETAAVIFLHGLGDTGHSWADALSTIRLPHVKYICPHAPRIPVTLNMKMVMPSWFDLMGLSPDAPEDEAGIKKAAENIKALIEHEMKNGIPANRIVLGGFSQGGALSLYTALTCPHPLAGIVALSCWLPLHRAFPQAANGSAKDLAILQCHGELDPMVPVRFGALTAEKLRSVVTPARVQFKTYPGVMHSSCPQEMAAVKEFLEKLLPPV
A number is an active result.

Results for Cc1cccc(NC(=O)CN2C(=O)COc3ccc(Cl)cc32)c1 ?
LYPLA1 counter: inactive; proCasp3 act: inactive; PREPL inh: inactive; proCasp7 act: inactive; LYPLA2 inh: 40.0

Results for COC(=O)CCC(=O)OC1(C)C(=O)C2=CN(CCCCO)C(c3ccc(OC)cc3)=CC2=C(Br)C1=O (stereo not given) ?
LYPLA1 counter: inactive; proCasp3 act: inactive; PREPL inh: 55.3; proCasp7 act: inactive; LYPLA2 inh: inactive

How did COc1cccc(C2C(C(=O)Nc3nc4ccccc4s3)=C(C)NC3=C2C(=O)CC(C)(C)C3)c1OC (stereo not given) do in these assays?
LYPLA1 counter: inactive; proCasp3 act: 45.1; PREPL inh: inactive; proCasp7 act: inactive; LYPLA2 inh: inactive

What do the screens show for `Cc1ccc(CN2C(=O)N/C(=C\c3ccc(N4CCOCC4)cc3)C2=O)cc1`?
LYPLA1 counter: inactive; proCasp3 act: inactive; PREPL inh: 70.7; proCasp7 act: inactive; LYPLA2 inh: inactive

What do the screens show for `O=C(O)CC(NC(=O)Cc1ccc(Cl)cc1)c1ccco1` (stereo not given)?
LYPLA1 counter: inactive; proCasp3 act: inactive; PREPL inh: inactive; proCasp7 act: inactive; LYPLA2 inh: inactive

Results for Cc1cc(C)c(NS(=O)(=O)c2c(C(=O)N3CCOCC3)c(C)n(C)c2C)c(C)c1 ?
LYPLA1 counter: inactive; proCasp3 act: inactive; PREPL inh: inactive; proCasp7 act: inactive; LYPLA2 inh: inactive

Results for Cc1sc2ncnc(N/N=C/c3ccc(O)cc3)c2c1C ?
LYPLA1 counter: inactive; proCasp3 act: inactive; PREPL inh: inactive; proCasp7 act: inactive; LYPLA2 inh: inactive

Results for C=C1C(=O)C=C[C@]2(C)C[C@@H]3OC(=O)[C@](C)(O)[C@H]3C[C@@H]12 ?
LYPLA1 counter: inactive; proCasp3 act: inactive; PREPL inh: inactive; proCasp7 act: inactive; LYPLA2 inh: inactive

What do the screens show for `O=c1ccc(-c2ccccc2)nn1Cc1ccc(Cl)cc1`?
LYPLA1 counter: inactive; proCasp3 act: inactive; PREPL inh: inactive; proCasp7 act: inactive; LYPLA2 inh: 38.2

Results for COc1ccc(N2CCN(C(=O)c3ccc4c(c3)NC(=O)C(CSCc3ccc(C)cc3)N4)CC2)cc1 (stereo not given) ?
LYPLA1 counter: inactive; proCasp3 act: inactive; PREPL inh: inactive; proCasp7 act: inactive; LYPLA2 inh: inactive

What do the screens show for `COC(=O)CCC(=O)OC1(C)C(=O)C2=CN(CCc3ccccn3)C(c3ccc(OC)cc3)=CC2=C(Br)C1=O` (stereo not given)?
LYPLA1 counter: inactive; proCasp3 act: inactive; PREPL inh: 43.9; proCasp7 act: inactive; LYPLA2 inh: inactive

What do the screens show for `N#CCCN1CCN(C2=NC(=O)/C(=C\c3cccs3)S2)CC1`?
LYPLA1 counter: inactive; proCasp3 act: inactive; PREPL inh: inactive; proCasp7 act: inactive; LYPLA2 inh: 28.7

Results for CCc1cc(=O)oc2c(C)c(OCC(=O)NC3CC(C)(C)NC(C)(C)C3)ccc12 ?
LYPLA1 counter: inactive; proCasp3 act: inactive; PREPL inh: inactive; proCasp7 act: inactive; LYPLA2 inh: inactive

Results for COc1ccc(Cn2c(=O)[nH]c3cc(C(=O)NCCc4ccc(S(N)(=O)=O)cc4)ccc3c2=O)cc1 ?
LYPLA1 counter: inactive; proCasp3 act: inactive; PREPL inh: inactive; proCasp7 act: inactive; LYPLA2 inh: inactive

How did N=C1C(c2nc(-c3ccc(Cl)cc3)cs2)=C(O)CN1CCCN1CCOCC1 do in these assays?
LYPLA1 counter: inactive; proCasp3 act: inactive; PREPL inh: 56.6; proCasp7 act: inactive; LYPLA2 inh: inactive

What do the screens show for `CCCCN1CC(O)=C(c2nc(-c3ccc(Cl)cc3)cs2)C1=N`?
LYPLA1 counter: inactive; proCasp3 act: inactive; PREPL inh: inactive; proCasp7 act: inactive; LYPLA2 inh: inactive

What do the screens show for `CC1=C(C(=O)OCc2ccccc2)C(/C=C/c2ccccc2)NC(=S)N1` (stereo not given)?
LYPLA1 counter: inactive; proCasp3 act: inactive; PREPL inh: inactive; proCasp7 act: inactive; LYPLA2 inh: 49.0

Results for Cc1cc(C(=O)N2CCCC(N3CCN(c4cccc(C(F)(F)F)c4)CC3)C2)no1 (stereo not given) ?
LYPLA1 counter: inactive; proCasp3 act: inactive; PREPL inh: inactive; proCasp7 act: inactive; LYPLA2 inh: inactive

How did COc1cc2c(C#N)c(N3CCCC3)nc(N)c2c(N)n1 do in these assays?
LYPLA1 counter: inactive; proCasp3 act: inactive; PREPL inh: inactive; proCasp7 act: inactive; LYPLA2 inh: inactive

What do the screens show for `COc1ccc(-c2cc(-c3ccccc3)nc(N3CCCC3)n2)cc1OC`?
LYPLA1 counter: inactive; proCasp3 act: inactive; PREPL inh: inactive; proCasp7 act: 26.9; LYPLA2 inh: inactive

Results for C#CCOCCOCCOCCNc1nc(N2CCN(C(=O)CCCCCCCCCCNC(=O)[C@H]([C@@H](C)CC)n3cc(CCCCN=C(N)N)nn3)CC2)nc(N2CCN(C(=O)CCCCCCCCCCNC(=O)[C@H](CCCN=C(N)N)n3cc(C[C@@H](C)CC)nn3)CC2)n1 ?
LYPLA1 counter: inactive; proCasp3 act: inactive; PREPL inh: 69.0; proCasp7 act: inactive; LYPLA2 inh: inactive

What do the screens show for `CCc1cc2c(-c3ccccc3)cc(=O)oc2cc1OCC(=O)NCC1CCC(C(=O)O)CC1` (stereo not given)?
LYPLA1 counter: inactive; proCasp3 act: inactive; PREPL inh: inactive; proCasp7 act: inactive; LYPLA2 inh: inactive

Results for Cc1cc(C)c(S(=O)(=O)Cc2ccc(Cl)cc2)c(=O)[nH]1 ?
LYPLA1 counter: inactive; proCasp3 act: inactive; PREPL inh: inactive; proCasp7 act: inactive; LYPLA2 inh: inactive

How did O=c1oc(-c2ccc(O)c(O)c2)cc2cc(O)cc(O)c12 do in these assays?
proCasp3 act: inactive; PREPL inh: inactive; proCasp7 act: inactive

What do the screens show for `CCN1/C(=C/C=C/c2oc3ccc4ccccc4c3[n+]2CC)Oc2ccc3ccccc3c21`?
LYPLA1 counter: 57.7; proCasp3 act: inactive; PREPL inh: inactive; proCasp7 act: inactive; LYPLA2 inh: inactive

What do the screens show for `NC(=S)N/N=C/c1ccc2ccccc2c1`?
LYPLA1 counter: inactive; proCasp3 act: inactive; PREPL inh: inactive; proCasp7 act: inactive; LYPLA2 inh: inactive

Results for C#CCOCCOCCOCCNc1nc(N2CCN(C(=O)CCCCCCCCCCNC(=O)[C@H](CCCN=C(N)N)n3cc(C[C@@H](C)CC)nn3)CC2)nc(N2CCN(C(=O)CCCCCCCCCCNC(=O)[C@@H]([C@H](C)CC)n3cc(CCCCCN)nn3)CC2)n1 ?
LYPLA1 counter: inactive; proCasp3 act: inactive; PREPL inh: 59.8; proCasp7 act: inactive; LYPLA2 inh: inactive

What do the screens show for `COc1ccccc1Oc1c(C)oc2c(CN3CCN(CCO)CC3)c(O)ccc2c1=O`?
LYPLA1 counter: 54.9; proCasp3 act: inactive; PREPL inh: inactive; proCasp7 act: inactive; LYPLA2 inh: 45.6

Results for COc1ccc(N2CCN(C(=O)c3ccc(C)cc3)CC2)c([N+](=O)[O-])c1 ?
LYPLA1 counter: inactive; proCasp3 act: inactive; PREPL inh: inactive; proCasp7 act: inactive; LYPLA2 inh: inactive

Bioassay records: PubChem, The Scripps Research Institute Molecular Screening Center
